ChEMBL document CHEMBL4396874, “Consideration of Binding Kinetics in the Design of Stapled Peptide Mimics of the Disordered Proteins Eukaryotic Translation Initiation Factor 4E-Binding Protein 1 and Eukaryotic Translation Initiation Factor 4G” (J Med Chem, 2019)
Activity calls are given as the source filed them. The calls are words filed in the database; no cut-off is given here. Bridge positions count the residues as written; N and C are the ends. Square brackets hold non-standard residues; d marks the D form. Peptide text beside a SMILES is read from it. S5 = C=CCCC[C@](C)(N)C(=O)O

Columns and labels:
[1] = target: T1, Eukaryotic translation initiation factor 4E (Homo sapiens, UniProt P06730); test: Binding affinity to N-terminal 10His-tagged m7GDP-bound recombinant human eIF4E expressed in Escherichia coli BL21 (DE3) cells assessed as dissociation constant at 10 to 25 degreeC by surface plasmon resonance analysis relative to control
Method in brief: (§1)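 Peptides injected at 50 μL/min, 10 concentrations (188 nM to 4.0 μM) in duplicate, random order. Chip stripped with EDTA and reloaded between cycles.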

[2] = target: T1, Eukaryotic translation initiation factor 4E; test: Binding affinity to N-terminal 10His-tagged m7GDP-bound recombinant human eIF4E expressed in Escherichia coli BL21 (DE3) cells assessed as dissociation constant at 25 degreeC in presence 225 to 1000 mM of NaCl by surface plasmon resonance analysis
[3] = target: T1, Eukaryotic translation initiation factor 4E; test: Binding affinity to N-terminal 10His-tagged m7GDP-bound recombinant human eIF4E expressed in Escherichia coli BL21 (DE3) cells assessed as binding constant at 25 degreeC in presence of 1000 mM of NaCl by surface plasmon resonance analysis; method in brief: as §1
[4] = target: T1, Eukaryotic translation initiation factor 4E
[5] = target: Eukaryotic translation initiation factor 4E/Eukaryotic translation initiation factor 4E-binding protein 1 (Homo sapiens, UniProt P06730); test: Inhibition of Halo-tagged biotinylated human eIF4E expressed in Escherichia coli/Halo-tagged methyltetrazine-labelled human 4E-BP1 expressed in Escherichia coli protein-protein interaction incubated for 1 hr by catalytic enzyme-linked click chemistry assay
[6] = target: Eukaryotic translation initiation factor 4E/Eukaryotic translation initiation factor 4E-binding protein 1 (Homo sapiens) (UniProt P06730+Q13541); test: Inhibition of eIF4E/4E-BP1 interaction in human MDA-MB-231 cells incubated for 6 hr by m7GDP pull down assay; format: cell-based
[7] = target: EIF4E/EIF4G1 (Homo sapiens) (UniProt P06730+Q04637); test: Inhibition of eIF4E/eIF4G interaction in human MDA-MB-231 cells incubated for 6 hr by m7GDP pull down assay; format: cell-based
MDA-MB-231 [8] = test: Effect on total eIF4E level in human MDA-MB-231 cells at 5 uM after 6 hrs by Western blot analysis; format: ADME, cell-based; conditions: mda-mb-231, 6 h
Method in brief: (§2)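 MDA-MB-231 cells in 10% FBS treated 6 h with water-dissolved peptides, lysed in RIPA with protease/phosphatase inhibitors, sonicated on ice, protein normalized by BCA, then western blotted (4–12% bis-Tris gel, PVDF, 5% milk block, primary overnight at 4 °C). Triplicate biological replicates.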

MDA-MB-231 [9] = test: Effect on total 4E-BP1 level in human MDA-MB-231 cells at 5 uM after 6 hrs by Western blot analysis; format: ADME, cell-based; conditions: mda-mb-231, 6 h; method in brief: as §2
MDA-MB-231 [10] = test: Effect on total eIF4G level in human MDA-MB-231 cells at 5 uM after 6 hrs by Western blot analysis; format: ADME, cell-based; conditions: mda-mb-231, 6 h; method in brief: as §2
MDA-MB-231 [11] = test: Anti-proliferative activity against human MDA-MB-231 cells at 5 to 20 uM after 6 days by CellTiter-Glo assay; format: functional, cell-based
Method in brief: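 MDA-MB-231 cells (RPMI-1640, 10% FBS, 2 mM glutamine) plated at 2000 cells/well; peptides added at varying concentrations in triplicate for 6 days. Medium then replaced with OptiMEM, cells lysed with CellTiter-Glo reagent, luminescence read within 1 h. Data normalized; triplicate biological replicates.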

MDA-MB-231 [12] = test: Induction of cell lysis in human MDA-MB-231 cells assessed as LDH leakage at 15 uM after 24 hrs by LDH cytotoxicity assay; conditions: mda-mb-231, 24 h
[13] = target: T1, Eukaryotic translation initiation factor 4E; test: Binding affinity to N-terminal 10His-tagged m7GDP-bound recombinant human eIF4E expressed in Escherichia coli BL21 (DE3) cells assessed as association constant at 12.5 to 200 nM at 10 to 25 degreeC by surface plasmon resonance analysis
[14] = target: T1, Eukaryotic translation initiation factor 4E; test: Binding affinity to N-terminal 10His-tagged m7GDP-bound recombinant human eIF4E expressed in Escherichia coli BL21 (DE3) cells assessed as binding constant at 10 to 25 degreeC by surface plasmon resonance analysis
[15] = target: T1, Eukaryotic translation initiation factor 4E; test: Binding affinity to N-terminal 10His-tagged m7GDP-bound recombinant human eIF4E expressed in Escherichia coli BL21 (DE3) cells assessed as binding constant at 25 degreeC by surface plasmon resonance analysis
Method in brief: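 m7GDP-bound His10-eIF4E captured to ~600 RU on a Ni-activated HisCap chip. EDTA regeneration between cycles. Kd from global 1:1 fit; triplicate experiments.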

[16] = target: T1, Eukaryotic translation initiation factor 4E; test: Binding affinity to N-terminal 10His-tagged m7GDP-bound recombinant human eIF4E expressed in Escherichia coli BL21 (DE3) cells assessed as association rate constant at 25 degreeC by surface plasmon resonance analysis
[17] = target: T1, Eukaryotic translation initiation factor 4E; test: Binding affinity to N-terminal 10His-tagged m7GDP-bound recombinant human eIF4E expressed in Escherichia coli BL21 (DE3) cells assessed as dissociation rate constant at 25 degreeC by surface plasmon resonance analysis

T1 sequence (P06730 whole entry): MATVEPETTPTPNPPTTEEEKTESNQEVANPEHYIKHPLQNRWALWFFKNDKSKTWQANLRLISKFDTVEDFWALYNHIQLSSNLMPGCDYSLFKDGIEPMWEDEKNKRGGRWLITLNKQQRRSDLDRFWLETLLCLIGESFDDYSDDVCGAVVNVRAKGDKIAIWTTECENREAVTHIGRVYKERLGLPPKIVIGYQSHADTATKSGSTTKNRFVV
Sequence of Eukaryotic translation initiation factor 4E/Eukaryotic translation initiation factor 4E-binding protein 1 (P06730 whole entry): as above
Sequence of Eukaryotic translation initiation factor 4E/Eukaryotic translation initiation factor 4E-binding protein 1 (Q13541 whole entry, further chain): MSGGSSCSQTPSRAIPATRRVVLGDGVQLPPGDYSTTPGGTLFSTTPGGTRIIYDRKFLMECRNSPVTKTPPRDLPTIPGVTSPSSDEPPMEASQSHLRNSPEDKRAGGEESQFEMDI
Sequence of Eukaryotic translation initiation factor 4E/Eukaryotic translation initiation factor 4E-binding protein 1 (Homo sapiens) (P06730 2-217 limits assumed): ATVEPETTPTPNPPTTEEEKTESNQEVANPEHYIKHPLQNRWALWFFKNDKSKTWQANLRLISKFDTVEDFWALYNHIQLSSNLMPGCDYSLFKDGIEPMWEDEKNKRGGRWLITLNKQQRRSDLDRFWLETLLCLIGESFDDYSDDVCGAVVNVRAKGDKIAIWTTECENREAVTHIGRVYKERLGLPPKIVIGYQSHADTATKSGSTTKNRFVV
Sequence of Eukaryotic translation initiation factor 4E/Eukaryotic translation initiation factor 4E-binding protein 1 (Homo sapiens) (Q13541 2-118 partner limits assumed): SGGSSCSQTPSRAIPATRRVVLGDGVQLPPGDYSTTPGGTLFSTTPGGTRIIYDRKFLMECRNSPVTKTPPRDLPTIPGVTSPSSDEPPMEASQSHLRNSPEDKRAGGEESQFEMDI

How did the fold change (FC) [1] turn out when CC[C@H](C)[C@H](NC(=O)[C@@H](NC(=O)[C@@H](N)CCCNC(=N)N)[C@@H](C)CC)C(=O)N[C@@H](Cc1ccc(O)cc1)C(=O)N[C@@H](CC(=O)O)C(=O)N[C@@H](CCCNC(=N)N)C(=O)N[C@@H](CCCCN)C(=O)N[C@@H](Cc1ccccc1)C(=O)N[C@@H](CC(C)C)C(=O)N[C@@H](CCSC)C(=O)N[C@@H](CCC(=O)O)C(=O)N[C@@H](CS)C(=O)N[C@@H](CCCNC(=N)N)C(=O)N[C@@H](CC(N)=O)C(N)=O was run?
Its fold change (FC) is 3.9 to 5.5.

And the Kd [2]?
Its Kd is “Not Active”.

And the K [3]?
Its K is “Active”.

And the Ka [4]?
The Ka was “inactive”.

CC(=O)N[C@@H](CCCCN)C(=O)N[C@@H](CCCCN)C(=O)N[C@@H](CCCNC(=N)N)C(=O)N[C@@H](Cc1ccc(O)cc1)C(=O)N[C@@H](CO)C(=O)N[C@@H](CCCNC(=N)N)C(=O)N[C@@]1(C)CCC/C=C\CCC[C@@](C)(C(=O)N[C@@H](CC(C)C)C(N)=O)NC(=O)[C@H](CC(C)C)NC(=O)[C@H](CC(C)C)NC(=O)[C@H](CCC(N)=O)NC1=O was tested. Which IC50 [5] did it give?
The IC50 was 16.6 to 31 nM.

What about the inhibition [6] of the same molecule?
Its inhibition is “Dose-dependent effect”.

And the inhibition [7]?
The inhibition was “Dose-dependent effect”.

And the Activity (MDA-MB-231 [8])?
Its Activity is “Non-Toxic”.

And the Activity (MDA-MB-231 [9])?
Its Activity is “Non-Toxic”.

And the Activity (MDA-MB-231 [10])?
The Activity was “Non-Toxic”.

And the Activity (MDA-MB-231 [11])?
Its Activity is “Active”.

What about the Activity (MDA-MB-231 [12]) of the same molecule?
Its Activity is “Non-Toxic”.

CC[C@H](C)[C@H](NC(=O)[C@H](CCCNC(=N)N)NC(=O)[C@@H](NC(=O)CNC(C)=O)[C@@H](C)O)C(=O)N[C@H](C(=O)N[C@@H](Cc1ccc(O)cc1)C(=O)N[C@@H](CC(=O)O)C(=O)N[C@@H](CCCNC(=N)N)C(=O)N[C@@]1(C)CCC/C=C\CCC[C@@](C)(C(=O)N[C@@H](CS)C(=O)N[C@@H](CCCNC(=N)N)C(=O)N[C@@H](CC(N)=O)C(N)=O)NC(=O)[C@H](C)NC(=O)[C@H](C)NC(=O)[C@H](Cc2ccccc2)NC1=O)[C@@H](C)CC was tested. Which Activity (MDA-MB-231 [11]) did it give?
Its Activity is “inactive”.

What does the source list for CC[C@H](C)[C@H](NC(=O)[C@H](CCCNC(=N)N)NC(=O)[C@@H](NC(=O)CNC(C)=O)[C@@H](C)O)C(=O)N[C@H](C(=O)N[C@@H](Cc1ccc(O)cc1)C(=O)N[C@@H](CC(=O)O)C(=O)N[C@@H](CCCNC(=N)N)C(=O)N[C@@]1(C)CCC/C=C\CCC[C@@](C)(C(=O)N[C@@H](CS)C(=O)N[C@@H](CCCNC(=N)N)C(=O)N[C@@H](CC(N)=O)C(N)=O)NC(=O)[C@H](CCSC)NC(=O)[C@H](CC(C)C)NC(=O)[C@H](Cc2ccccc2)NC1=O)[C@@H](C)CC?
IC50 [5]: 3.1 to 6.7 nM; Activity (MDA-MB-231 [8]): Non-Toxic; Activity (MDA-MB-231 [9]): Non-Toxic; Activity (MDA-MB-231 [10]): Non-Toxic; Activity (MDA-MB-231 [11]): Active

For CC(=O)N[C@@H](CCCCN)C(=O)N[C@@H](CCCCN)C(=O)N[C@@H](CCCNC(=N)N)C(=O)N[C@@H](Cc1ccc(O)cc1)C(=O)N[C@@H](CC(=O)O)C(=O)N[C@@H](CCCNC(=N)N)C(=O)N[C@@]1(C)CCC/C=C\CCC[C@@](C)(C(=O)N[C@@H](Cc2ccccc2)C(=O)N[C@@H](CCC(N)=O)C(=O)N[C@@H](Cc2ccccc2)C(N)=O)NC(=O)[C@H](CC(C)C)NC(=O)[C@H](CC(C)C)NC(=O)[C@H](Cc2ccccc2)NC1=O (Ac-KKRYDR[S5]FLL[S5]FQF-NH2; staple (Z) 7-11), which IC50 [5] is on record?
The IC50 was 4500 to 7300 nM.

Which IC50 [5] does the source give for CC(=O)N[C@@H](CCCCN)C(=O)N[C@@H](CCCCN)C(=O)N[C@@H](CCCNC(=N)N)C(=O)N[C@@H](Cc1ccc(O)cc1)C(=O)N[C@@H](CC(=O)O)C(=O)N[C@@H](CCCNC(=N)N)C(=O)N[C@@H](CCC(=O)O)C(=O)N[C@@H](Cc1ccccc1)C(=O)N[C@@H](CC(C)C)C(=O)N[C@@H](CC(C)C)C(=O)NCC(=O)N[C@@H](Cc1ccccc1)C(=O)N[C@@H](CCC(N)=O)C(=O)N[C@@H](Cc1ccccc1)C(N)=O here?
The IC50 was 137 to 195 nM.

How did the Ka [13] turn out when Ac-KKRYSREQLLGL-NH2 was run?
The Ka was “inactive”.

What about the fold change (FC) [1] of the same molecule?
The fold change (FC) was 3.9 to 5.5.

And the K [14]?
Its K is “Active”.

What about the K [15] of the same molecule?
Its K is 62 nM.

What about the IC50 [5] of the same molecule?
Its IC50 is 384 to 633 nM.

And the K [3]?
The K was 14 to 62 nM.

And the kon [16]?
The kon was 2 ×10⁶ /M/s.

What about the koff [17] of the same molecule?
The koff was 123 ×10⁻³ /s.

H-KKRYDRKFLMECRN-NH2 was tested. Which fold change (FC) [1] did it give?
The fold change (FC) was 3.9 to 5.5.

And the kon [16]?
Its kon is 2 ×10⁶ /M/s.
